Results published in ChEMBL document CHEMBL1133591, “Potent derivatives of glucagon-like peptide-1 with pharmacokinetic properties suitable for once daily administration” (J Med Chem, 2000).
Numbered stars: 1 amine (or outer) side, 2 acyl side, 3 side chain; on linkers, the order of the positions; unused ones are H or OH. Square brackets hold non-standard residues; d marks the D form. Side chains are listed from the residue outwards. Peptide text beside a SMILES is read from it. * marks the point of attachment. ξ: configuration not given here. X2 = CCCCCCCCCCCCCC(CCCCC(=O)*)C(=O)O; ξγGlu = O=C(O)C(CCC(=O)[*:2])N[*:1]; Stearoyl = CCCCCCCCCCCCCCCCCC(=O)*; Palmitoyl = CCCCCCCCCCCCCCCC(=O)*; ξK = NCCCCC(N)C(=O)O

Target: Glucagon-like peptide 1 receptor (Homo sapiens, UniProt P43220)
Sequence (P43220 whole entry): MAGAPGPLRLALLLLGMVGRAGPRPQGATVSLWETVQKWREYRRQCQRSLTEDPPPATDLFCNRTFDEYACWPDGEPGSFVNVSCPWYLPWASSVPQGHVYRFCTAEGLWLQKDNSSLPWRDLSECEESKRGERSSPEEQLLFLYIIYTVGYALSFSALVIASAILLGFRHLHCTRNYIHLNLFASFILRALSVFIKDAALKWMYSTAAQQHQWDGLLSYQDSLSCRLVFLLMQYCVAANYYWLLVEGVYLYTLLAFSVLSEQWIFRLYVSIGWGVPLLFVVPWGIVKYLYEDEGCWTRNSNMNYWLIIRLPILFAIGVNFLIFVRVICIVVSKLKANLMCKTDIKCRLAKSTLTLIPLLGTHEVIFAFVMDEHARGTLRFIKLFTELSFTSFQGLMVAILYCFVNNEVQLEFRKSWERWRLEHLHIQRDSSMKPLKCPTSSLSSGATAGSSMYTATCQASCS
Assay: Potency measured using recombinant human GLP-1 receptor expressed in Baby Hamster Kidney (BHK)cells
Type: cell-based
Settings: not given
In the case of `CCCCCCCCCCCCCCCC(=O)NC(CCC(=O)NCCCC[C@H](NC(=O)CNC(=O)[C@H](CCC(=O)O)NC(=O)[C@H](CC(C)C)NC(=O)[C@H](Cc1ccc(O)cc1)NC(=O)[C@H](CO)NC(=O)[C@H](CO)NC(=O)[C@@H](NC(=O)[C@H](CC(=O)O)NC(=O)[C@H](CO)NC(=O)[C@@H](NC(=O)[C@H](Cc1ccccc1)NC(=O)[C@@H](NC(=O)CNC(=O)[C@H](CCC(=O)O)NC(=O)[C@H](C)NC(=O)[C@@H](N)Cc1c[nH]cn1)[C@@H](C)O)[C@@H](C)O)C(C)C)C(=O)N[C@@H](C)C(=O)N[C@@H](C)C(=O)N[C@@H](CCCN=C(N)N)C(=O)N[C@@H](CCC(=O)O)C(=O)N[C@@H](Cc1ccccc1)C(=O)N[C@H](C(=O)N[C@@H](C)C(=O)N[C@@H](Cc1c[nH]c2ccccc12)C(=O)N[C@@H](CC(C)C)C(=O)N[C@H](C(=O)N[C@@H](CCCN=C(N)N)C(=O)NCC(=O)N[C@@H](CCCN=C(N)N)C(=O)NCC(=O)O)C(C)C)[C@@H](C)CC)C(=O)O` (stereo partly specified) (H-HAEGTFTSDVSSYLEGK([ξγGlu-Palmitoyl])AAREFIAWLVRGRG-OH), the EC50 is reported as 0.0301 nM. In the case of `CCCCCCCCCCCCCC(CCCCC(=O)NCCCC[C@H](NC(=O)CNC(=O)[C@H](CCCN=C(N)N)NC(=O)[C@@H](NC(=O)[C@H](CC(C)C)NC(=O)[C@H](Cc1c[nH]c2ccccc12)NC(=O)[C@H](C)NC(=O)[C@@H](NC(=O)[C@H](Cc1ccccc1)NC(=O)[C@H](CCC(=O)O)NC(=O)[C@H](CCCN=C(N)N)NC(=O)[C@H](C)NC(=O)[C@H](C)NC(=O)[C@H](CCC(N)=O)NC(=O)CNC(=O)[C@H](CCC(=O)O)NC(=O)[C@H](CC(C)C)NC(=O)[C@H](Cc1ccc(O)cc1)NC(=O)[C@H](CO)NC(=O)[C@H](CO)NC(=O)[C@@H](NC(=O)[C@H](CC(=O)O)NC(=O)[C@H](CO)NC(=O)[C@@H](NC(=O)[C@H](Cc1ccccc1)NC(=O)[C@@H](NC(=O)CNC(=O)[C@H](CCC(=O)O)NC(=O)[C@H](C)NC(=O)[C@@H](N)Cc1c[nH]cn1)[C@@H](C)O)[C@@H](C)O)C(C)C)[C@@H](C)CC)C(C)C)C(=O)NCC(=O)O)C(=O)O` (stereo partly specified) (H-HAEGTFTSDVSSYLEGQAAREFIAWLVRGK(X2)G-OH), the EC50 is reported as 0.21 nM. `CCCCCCCCCCCCCCCC(=O)NC(CCC(=O)NCCCCC(NC(=O)CNC(=O)[C@H](CCCN=C(N)N)NC(=O)CNC(=O)[C@H](CCCN=C(N)N)NC(=O)[C@@H](NC(=O)[C@H](CC(C)C)NC(=O)[C@H](Cc1c[nH]c2ccccc12)NC(=O)[C@H](C)NC(=O)[C@@H](NC(=O)[C@H](Cc1ccccc1)NC(=O)[C@H](CCC(=O)O)NC(=O)[C@H](CCCN=C(N)N)NC(=O)[C@H](C)NC(=O)[C@H](C)NC(=O)[C@H](CCC(N)=O)NC(=O)CNC(=O)[C@H](CCC(=O)O)NC(=O)[C@H](CC(C)C)NC(=O)[C@H](Cc1ccc(O)cc1)NC(=O)[C@H](CO)NC(=O)[C@H](CO)NC(=O)[C@@H](NC(=O)[C@H](CC(=O)O)NC(=O)[C@H](CO)NC(=O)[C@@H](NC(=O)[C@H](Cc1ccccc1)NC(=O)[C@@H](NC(=O)CNC(=O)[C@H](CCC(=O)O)NC(=O)CNC(=O)[C@@H](N)Cc1c[nH]cn1)[C@@H](C)O)[C@@H](C)O)C(C)C)[C@@H](C)CC)C(C)C)C(=O)O)C(=O)O` (stereo partly specified) (H-HGEGTFTSDVSSYLEGQAAREFIAWLVRGRG[ξK]([ξγGlu-Palmitoyl])-OH) gave an EC50 of 0.328 nM. Molecule `CCCCCCCCCCCCCCCC(=O)NC(CCC(=O)NCCCCC(NC(=O)[C@H](CCC(=O)O)NC(=O)[C@H](CCCN=C(N)N)NC(=O)CNC(=O)[C@H](CCCN=C(N)N)NC(=O)[C@@H](NC(=O)[C@H](CC(C)C)NC(=O)[C@H](Cc1c[nH]c2ccccc12)NC(=O)[C@H](C)NC(=O)[C@@H](NC(=O)[C@H](Cc1ccccc1)NC(=O)[C@H](CCC(=O)O)NC(=O)[C@H](CCCN=C(N)N)NC(=O)[C@H](C)NC(=O)[C@H](C)NC(=O)[C@H](CCC(N)=O)NC(=O)CNC(=O)[C@H](CCC(=O)O)NC(=O)[C@H](CC(C)C)NC(=O)[C@H](Cc1ccc(O)cc1)NC(=O)[C@H](CO)NC(=O)[C@H](CO)NC(=O)[C@@H](NC(=O)[C@H](CC(=O)O)NC(=O)[C@H](CO)NC(=O)[C@@H](NC(=O)[C@H](Cc1ccccc1)NC(=O)[C@@H](NC(=O)CNC(=O)[C@H](CCC(=O)O)NC(=O)[C@H](C)NC(=O)[C@@H](N)Cc1c[nH]cn1)[C@@H](C)O)[C@@H](C)O)C(C)C)[C@@H](C)CC)C(C)C)C(=O)O)C(=O)O` (stereo partly specified) has an EC50 of 0.0272 nM. `CCCCCCCCCCCCCCCCCC(=O)NC(CCC(=O)NCCCCC(NC(=O)[C@H](CCC(=O)O)NC(=O)[C@H](CCCN=C(N)N)NC(=O)CNC(=O)[C@H](CCCN=C(N)N)NC(=O)[C@@H](NC(=O)[C@H](CC(C)C)NC(=O)[C@H](Cc1c[nH]c2ccccc12)NC(=O)[C@H](C)NC(=O)[C@@H](NC(=O)[C@H](Cc1ccccc1)NC(=O)[C@H](CCC(=O)O)NC(=O)[C@H](CCCN=C(N)N)NC(=O)[C@H](C)NC(=O)[C@H](C)NC(=O)[C@H](CCC(N)=O)NC(=O)CNC(=O)[C@H](CCC(=O)O)NC(=O)[C@H](CC(C)C)NC(=O)[C@H](Cc1ccc(O)cc1)NC(=O)[C@H](CO)NC(=O)[C@H](CO)NC(=O)[C@@H](NC(=O)[C@H](CC(=O)O)NC(=O)[C@H](CO)NC(=O)[C@@H](NC(=O)[C@H](Cc1ccccc1)NC(=O)[C@@H](NC(=O)CNC(=O)[C@H](CCC(=O)O)NC(=O)CNC(=O)[C@@H](N)Cc1c[nH]cn1)[C@@H](C)O)[C@@H](C)O)C(C)C)[C@@H](C)CC)C(C)C)C(=O)O)C(=O)O` (stereo partly specified) (H-HGEGTFTSDVSSYLEGQAAREFIAWLVRGRE[ξK]([ξγGlu-Stearoyl])-OH) gave an EC50 of 0.213 nM.

Tested on: not listed separately
Assay: Plasma half life was determined in pigs
Type: ADME, organism-based, Sus scrofa
Settings: pig
Summary of the method: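 Landrace × Duroc × Yorkshire pigs, 25–50 kg, two per compound; single sc dose, 0.5 nmol/kg for analogues, 15 nmol/kg for GLP-1. Jugular catheter blood at 0–72 h, extra early samples for GLP-1; EDTA/aprotinin/bacitracin-stabilized plasma. Unextracted plasma assayed by N-terminal-specific GLP-1 radioimmunoassay against spiked pig-plasma calibrators; half-life calculated per pig, reported as mean ± SD.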
With `CCCCCCCCCCCCCCCC(=O)NC(CCC(=O)NCCCC[C@H](NC(=O)CNC(=O)[C@H](CCC(=O)O)NC(=O)[C@H](CC(C)C)NC(=O)[C@H](Cc1ccc(O)cc1)NC(=O)[C@H](CO)NC(=O)[C@H](CO)NC(=O)[C@@H](NC(=O)[C@H](CC(=O)O)NC(=O)[C@H](CO)NC(=O)[C@@H](NC(=O)[C@H](Cc1ccccc1)NC(=O)[C@@H](NC(=O)CNC(=O)[C@H](CCC(=O)O)NC(=O)[C@H](C)NC(=O)[C@@H](N)Cc1c[nH]cn1)[C@@H](C)O)[C@@H](C)O)C(C)C)C(=O)N[C@@H](C)C(=O)N[C@@H](C)C(=O)N[C@@H](CCCN=C(N)N)C(=O)N[C@@H](CCC(=O)O)C(=O)N[C@@H](Cc1ccccc1)C(=O)N[C@H](C(=O)N[C@@H](C)C(=O)N[C@@H](Cc1c[nH]c2ccccc12)C(=O)N[C@@H](CC(C)C)C(=O)N[C@H](C(=O)N[C@@H](CCCN=C(N)N)C(=O)NCC(=O)N[C@@H](CCCN=C(N)N)C(=O)NCC(=O)O)C(C)C)[C@@H](C)CC)C(=O)O` (stereo partly specified) (H-HAEGTFTSDVSSYLEGK([ξγGlu-Palmitoyl])AAREFIAWLVRGRG-OH) the half-life was 1200 min.
